RGS4 inh – RGS4 inhibitors, primary screen, cell-based, HEK293 M3R inducible RGS4, calcium flux; Regulator of G-protein signaling 4 (Homo sapiens), P49798; Fluo-4 calcium flux; active compounds read high; triggered by carbachol at its EC20; actives 0.45% (n = 310,000); B-score at 10 µM; AID 463165, 2010;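 active = B-score, a plate-corrected calcium signal, over three deviations above library mean, with baseline fluorescence within five deviations of library mean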;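 note: RGS4 expression induced by doxycycline in cells with stable M3 receptor; B-score is computed from the integrated fluorescence ratio over baseline after carbachol; higher B-score means a larger calcium signal and so more RGS4 inhibition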
Target sequence (P49798 whole entry, looked up): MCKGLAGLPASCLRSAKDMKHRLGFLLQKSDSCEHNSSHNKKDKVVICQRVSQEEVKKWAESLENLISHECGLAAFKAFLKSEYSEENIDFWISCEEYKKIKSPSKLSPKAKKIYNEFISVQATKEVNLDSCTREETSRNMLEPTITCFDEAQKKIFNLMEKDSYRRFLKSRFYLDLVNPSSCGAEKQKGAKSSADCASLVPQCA
MrgX1 allo act – positive allosteric modulators of MrgX1, primary screen, HEK293 cells, Fluo-4 calcium flux; FDSS; active compounds read high; actives 0.63% (n = 310,000); B-score at 10 µM;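 active = plate-corrected calcium response at least 3 library SD above typical, normal starting fluorescence, not activating the receptor alone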;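 note: compound read alongside a low EC10 to EC30 dose of BAM8-22 agonist; peak minus trough fluorescence over baseline measured at the second addition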
Target sequence (Q96LB2 whole entry, looked up): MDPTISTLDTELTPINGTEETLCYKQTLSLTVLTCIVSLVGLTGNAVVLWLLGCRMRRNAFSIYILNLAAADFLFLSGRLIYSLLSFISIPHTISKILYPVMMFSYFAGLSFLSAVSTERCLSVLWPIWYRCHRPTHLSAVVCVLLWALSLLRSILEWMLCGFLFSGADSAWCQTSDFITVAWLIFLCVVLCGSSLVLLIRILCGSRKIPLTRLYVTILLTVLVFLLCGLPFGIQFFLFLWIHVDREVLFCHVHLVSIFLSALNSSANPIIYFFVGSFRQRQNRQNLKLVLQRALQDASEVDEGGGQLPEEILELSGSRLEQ
MrgX1 ag – agonists of human MrgX1 receptor, primary screen, HEK293 cells, Fluo-4 calcium flux; AID 588627, 2011; Mas-related G-protein coupled receptor member X1 (Homo sapiens), Q96LB2; B-score at 10 µM; actives 0.44% (n = 310,000); Fluo-4 calcium fluorescence, agonist mode; active compounds read high;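 active = calcium response B-score plate-corrected fluorescence ratio at least 3 library SD, with starting fluorescence B-score inside 5 SD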
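Material: MrgX1-expressing HEK293 cells / Dosing: compound as first of three additions / Incubation: overnight seeding, then 1 h dark dye loading / Signal: Fluo-4 NW calcium fluorescence / Evaluation: B-scored fluorescence response ratio / Benchmarks: positive and negative control wells on each plate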
RGS4 pot – RGS4 potentiators or activators, primary screen, cell-based, HEK293 M3R inducible RGS4, calcium flux. B-score at 10 µM. actives 0.92% (n = 310,000). carbachol calcium flux Fluo4; active compounds read low;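 active = B-score of the integrated calcium signal more than 4 SD below the library mean, with starting fluorescence not abnormally high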;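 note: negative B-score means reduced calcium response which marks RGS4 activation or potentiation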
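Test system: HEK293 cells with stable M3R and inducible RGS4; also added: carbachol at ECmax as muscarinic agonist stimulus; schedule: dye loading 30 min 37 °C, buffer rest 30 min RT; technique: kinetic calcium fluorescence imaging with Fluo4-AM dye, 2 µM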
MrgX1 antag – antagonists of human MrgX1 receptor, primary screen, HEK293 cells, Fluo-4 calcium flux; Mas-related G-protein coupled receptor member X1 (Homo sapiens), Q96LB2; AID 588676, 2011; BAM8-22 antagonism; active compounds read low; B-score at 10 µM; actives 1.3% (n = 310,000);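 active = calcium-response B-score plate-corrected more than 3 library SD below zero, starting fluorescence within 5 deviations, no agonist response on first addition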;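 note: peak minus trough fluorescence over baseline after final BAM8-22 challenge near maximal dose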
MrgX1 allo conf – MrgX1 positive allosteric modulators, duplicate retest, confirmation, HEK293 cells, Fluo-4 calcium flux | shares compounds with MrgX1 allo act | Fluo-4 calcium fluorescence, FDSS | activation (ratio percentage), % at 10 µM | actives 13% (n = 1,200) | AID 602413, 2012;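 active = ratio at least 3 SD above the weak peptide control, stable starting fluorescence, no direct agonism earlier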;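 note: compound followed by low BAM8-22 agonist challenge near EC20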
HEK293 Ca flux – nonspecific calcium signal in parental HEK293, confirmation, counter-screen for MrgX1 antagonist project, parental HEK293 cells, Fluo-4 calcium flux; shares compounds with MrgX1 antag; Fluo-4 calcium fluorescence, FDSS; fluorescence ratio F(max-min)/F0 at 10 µM; actives 2% (n = 4,000); AID 624111, 2012;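 active = duplicate-averaged calcium fluorescence ratio at least three times the standard deviation of buffer wells, a nonspecific response in parental cells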
HEK293 Ca counter – calcium response in parental HEK293 cells, primary screen, counter-screen for MrgX1 allosteric activator project, cell-based, Fluo-4 calcium flux, duplicate | shares compounds with MrgX1 antag | Fluo-4 fluorescence ratio; active compounds read high | fluorescence ratio F(max-min)/F0 at 10 µM | actives 0.4% (n = 4,000) | AID 624114, 2012;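 active = calcium fluorescence ratio, averaged over duplicates, at least 3 SD of the buffer-well ratio, meaning a nonspecific response in receptor-free cells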;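 note: untransfected parental HEK293 lacking MrgX1 used as counterscreen for MrgX1 allosteric activators; fluorescence change taken during the second addition on a kinetic imager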
HEK293 Ca cntr2 – calcium response in parental HEK293 cells, primary screen, counter-screen for MrgX1 agonist project, cell-based, Fluo-4 calcium flux, duplicate, agonist mode; shares compounds with MrgX1 antag; Fluo-4 calcium fluorescence (FDSS); active compounds read high; fluorescence ratio F(max-min)/F0 at 10 µM; actives 8.7% (n = 4,000); AID 624115, 2012;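 active = calcium fluorescence ratio at least three times the spread of buffer wells, meaning a non-specific response in parental cells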
* = called active by the depositor. Sampled rows, rich in hits. Any-hit rate of the full collection: about 3.5%.

`CCOC(=O)c1c(-c2ccccc2)oc2ccc(OC(C)C(=O)O)cc12` (stereo not given) gave RGS4 inh inactive, MrgX1 allo act 7.7*, MrgX1 ag inactive, RGS4 pot inactive, MrgX1 antag inactive, MrgX1 allo conf inactive, HEK293 Ca flux inactive, HEK293 Ca counter inactive and HEK293 Ca cntr2 inactive.
Screening CCOc1ccc(C(=O)NCC2CCN(CC3CCCCC3)CC2)cc1 returned RGS4 inh inactive and RGS4 pot inactive.
Screening O=C(NNC(=O)c1cccc(O)c1)Nc1ccc([N+](=O)[O-])cc1 returned RGS4 inh inactive, MrgX1 allo act inactive, MrgX1 ag inactive, RGS4 pot inactive and MrgX1 antag inactive.
Screening O=C(OCC(=O)N1CCCC1)c1ccc(S(=O)(=O)Nc2ccccc2)cc1 returned RGS4 inh inactive, MrgX1 allo act 12*, MrgX1 ag inactive, RGS4 pot inactive, MrgX1 antag inactive, MrgX1 allo conf inactive, HEK293 Ca flux inactive, HEK293 Ca counter inactive and HEK293 Ca cntr2 inactive.
Screening COc1cccc(-n2c(C)cc(/C=C3/C(=N)N4C(=NC3=O)SN=C4S(C)(=O)=O)c2C)c1 returned RGS4 inh inactive, MrgX1 allo act 32*, MrgX1 ag inactive, RGS4 pot inactive, MrgX1 antag inactive, MrgX1 allo conf 2.0%*, HEK293 Ca flux inactive, HEK293 Ca counter inactive and HEK293 Ca cntr2 inactive.
For CCN(CC)CCCn1c2c(c(SCC(=O)Nc3nccs3)nc1=O)CCC2 the results were RGS4 inh inactive, MrgX1 allo act inactive, MrgX1 ag inactive, RGS4 pot inactive and MrgX1 antag inactive.
For Cc1ccc(N2CC(C(=O)Nc3ccc(C)c(S(=O)(=O)N(C)C)c3)CC2=O)cc1 (stereo not given) the results were RGS4 inh inactive, MrgX1 allo act 10*, MrgX1 ag inactive, RGS4 pot inactive, MrgX1 antag inactive, MrgX1 allo conf inactive, HEK293 Ca flux inactive, HEK293 Ca counter inactive and HEK293 Ca cntr2 inactive.
Screening CCC(C)(CN(C)C)OC(=O)c1ccccc1 (stereo not given) returned MrgX1 allo act inactive, MrgX1 ag inactive and MrgX1 antag inactive.
Screening Cc1cccc(OCc2nn[nH]n2)c1C returned RGS4 inh inactive, MrgX1 allo act inactive, MrgX1 ag inactive, RGS4 pot inactive and MrgX1 antag inactive.
`COc1ccc2oc(C(=O)OCC(=O)NC3(C#N)CCCC3)c(C)c2c1` gave RGS4 inh inactive, MrgX1 allo act inactive, MrgX1 ag inactive, RGS4 pot inactive and MrgX1 antag inactive.
O=C(NCCCn1cccn1)C1CCC(=O)N(Cc2cccc(C(F)(F)F)c2)C1 (stereo not given) was read as RGS4 inh inactive, MrgX1 allo act 7.8*, MrgX1 ag inactive, RGS4 pot inactive, MrgX1 antag inactive, MrgX1 allo conf inactive, HEK293 Ca flux inactive, HEK293 Ca counter inactive and HEK293 Ca cntr2 inactive.
Screening CCOc1ncccc1C(=O)NCc1ccc(C)cc1 returned RGS4 inh inactive, MrgX1 allo act 7.2*, MrgX1 ag inactive, RGS4 pot inactive, MrgX1 antag inactive, MrgX1 allo conf inactive, HEK293 Ca flux inactive, HEK293 Ca counter inactive and HEK293 Ca cntr2 inactive.
`Cc1ccc(-c2cc(N)n(-c3ccc(C)cc3)n2)cc1` gave RGS4 inh inactive, MrgX1 allo act 7.2*, MrgX1 ag inactive, RGS4 pot inactive, MrgX1 antag inactive, MrgX1 allo conf inactive, HEK293 Ca flux inactive, HEK293 Ca counter inactive and HEK293 Ca cntr2 inactive.
Cc1cccc(OCC(=O)Nc2ccccc2N2CCCC2)c1C was read as RGS4 inh inactive, MrgX1 allo act 26*, MrgX1 ag inactive, RGS4 pot inactive, MrgX1 antag inactive, MrgX1 allo conf 25%*, HEK293 Ca flux inactive, HEK293 Ca counter inactive and HEK293 Ca cntr2 inactive.
For Cc1ccc(NNC(=O)c2ccno2)cc1Cl the results were RGS4 inh inactive, MrgX1 allo act inactive, MrgX1 ag inactive, RGS4 pot inactive and MrgX1 antag inactive.
For O=S(=O)(NCc1c(Cl)cccc1Oc1ccccc1)c1ccc(F)cc1 the results were RGS4 inh inactive, MrgX1 allo act inactive, MrgX1 ag inactive, RGS4 pot inactive and MrgX1 antag inactive.
`CCCN1CCN(CCCNC(=O)CN2C(=O)C(CC)Oc3ccccc32)CC1` (stereo not given) gave RGS4 inh inactive, MrgX1 allo act inactive, MrgX1 ag inactive, RGS4 pot inactive and MrgX1 antag inactive.
Screening Cc1ccn2c(NC3CCCC3)c(-c3ccccn3)nc2c1 returned RGS4 inh inactive, MrgX1 allo act 12*, MrgX1 ag inactive, RGS4 pot inactive, MrgX1 antag inactive, MrgX1 allo conf inactive, HEK293 Ca flux inactive, HEK293 Ca counter inactive and HEK293 Ca cntr2 inactive.
`Oc1ccccc1-c1cc(-c2ccc3c(c2)OCCO3)n[nH]1` gave RGS4 inh inactive, MrgX1 allo act 6.9*, MrgX1 ag inactive, RGS4 pot inactive, MrgX1 antag inactive, MrgX1 allo conf inactive, HEK293 Ca flux inactive, HEK293 Ca counter inactive and HEK293 Ca cntr2 inactive.
For COc1ccc(NC(=O)CN2CCC(C(=O)c3ccc(F)cc3)CC2)c(OC)c1 the results were RGS4 inh inactive, MrgX1 allo act inactive, MrgX1 ag inactive, RGS4 pot inactive and MrgX1 antag inactive.

Compound activity as filed in PubChem BioAssay.
